High-throughput results deposited in PubChem BioAssay by several laboratories.
NTR1 agonist: agonists of human neurotensin receptor NTR1 | P30989 | NTR1-U2OS beta-arrestin-GFP spot imaging, agonist mode | activation, % at 20 µM | actives 0.17% (n = 330,000);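 active = activation at or above 40% of the spot to cytoplasm intensity ratio, with at least 20 cells analyzed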
OX1R antag-1: OX1R (human) antagonism | OX1R-expressing cells, FRET antagonist read-out | inhibition, % at 6.6 µM | actives 1.8% (n = 330,000) | AID 485270; in the data active = inhibition mostly above about 38%, no sharp cut-off; inactive = mostly below about 40%
Target sequence (O43613 whole entry, looked up): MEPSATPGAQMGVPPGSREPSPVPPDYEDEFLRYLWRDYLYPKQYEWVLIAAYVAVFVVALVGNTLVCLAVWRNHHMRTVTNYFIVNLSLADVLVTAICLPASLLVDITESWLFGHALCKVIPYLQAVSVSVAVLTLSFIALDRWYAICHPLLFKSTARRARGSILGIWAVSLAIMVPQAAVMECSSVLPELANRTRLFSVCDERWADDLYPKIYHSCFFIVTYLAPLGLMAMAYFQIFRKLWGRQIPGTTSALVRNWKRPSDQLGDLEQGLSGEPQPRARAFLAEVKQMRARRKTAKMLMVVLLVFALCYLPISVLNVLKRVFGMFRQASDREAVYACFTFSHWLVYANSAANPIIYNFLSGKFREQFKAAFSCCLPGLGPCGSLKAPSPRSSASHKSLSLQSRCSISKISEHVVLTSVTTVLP
CHO parental Ca: counter-screen for OX1R antagonists: effect in parental CHO cells; parental CHO-K1, ATP-induced calcium, Fluo-8 fluorescence; inhibition, % at 5.6 µM; actives 0.63% (n = 330,000); AID 463079;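 active = inhibition above that plate's mean sample inhibition plus 3 SD, cut at about 26% in these data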
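Assay system – parental CHO cells · Reagent – ATP stimulus · Detection – intracellular calcium via Fluo-8 no-wash fluorescent dye · Evaluation – percent inhibition of ATP-evoked calcium rise, normalized to controls · Controls – ATP wells versus no-ATP DMSO wells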
OX1R antag-2: antagonists of human orexin 1 receptor; AID 434989; actives 0.43% (n = 330,000); CHO/OX1R cells, Fluo-8 calcium fluorescence, orexin A; O43613; inhibition, % at 5 µM;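 active = inhibition above its plate's threshold, mean inhibition of all tested compounds on the plate plus 3 SD, cut at about 37% in these data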
TAAR1 antagonist: antagonists of human TAAR1. inhibition, % at 3 µM. actives 1.5% (n = 360,000). Q96RJ0. AID 624466. CHO RD-HGA16 TAAR1, Fluo-8 calcium fluorescence, antagonist;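 active = inhibition above a per-plate cutoff, the mean inhibition of test compounds on that plate plus 3 SD, cut at about 49% in these data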
Target sequence (Q96RJ0 whole entry, looked up): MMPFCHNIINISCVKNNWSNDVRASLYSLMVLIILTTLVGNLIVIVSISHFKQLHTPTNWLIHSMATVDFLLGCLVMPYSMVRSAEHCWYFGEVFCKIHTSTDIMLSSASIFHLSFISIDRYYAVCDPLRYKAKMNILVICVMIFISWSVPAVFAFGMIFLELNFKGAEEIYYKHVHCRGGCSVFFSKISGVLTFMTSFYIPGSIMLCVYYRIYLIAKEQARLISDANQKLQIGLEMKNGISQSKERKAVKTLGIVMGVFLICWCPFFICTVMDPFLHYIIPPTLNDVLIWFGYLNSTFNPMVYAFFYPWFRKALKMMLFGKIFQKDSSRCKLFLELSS
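Material: CHO RD-HGA16 cells bearing hTAAR1; compound dosing: one-point dosing, 3 µM nominal final; schedule: dye loading 75 min at 37 °C, then 30 min room temperature; measured by: calcium fluorescence with Fluo-8; control set: vehicle and agonist controls; replication: n of 1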
TAAR1 agonist: agonists of human TAAR1; Q96RJ0; CHO RD-HGA16 TAAR1, Fluo-8 calcium fluorescence; vehicle wells 0%, saturating PEA agonist 100%; activation, % at 3 µM; actives 0.99% (n = 360,000); AID 624467;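 active = activation above the mean activation of all test compounds in the run plus 3 SD, cut at about 38% in these data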
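Test system: RD-HGA16 (CHO) cells co-expressing Gα16 and hTAAR1; dosing: one-point dosing at 3 µM (nominal); timing: 17-24 h seeding, 75 min 37 °C dye, 30 min RT; signal: kinetic Fluo-8 calcium fluorescence; read-out basis: % activation relative to PEA EC100 response; controls: DMSO and PEA EC100; replicates: n 1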
Each line names hits and unclear results; the compound was inactive in the other large screens. Compounds with a hit are over-represented: about 4% of the library has one in this group of screens.

Cc1ccc(S(=O)(=O)N2[C@@H](c3ccc(C(C)(C)C)cc3)C(C(=O)O)=CC[C@H]2c2ccc(Cl)cc2)cc1	CHO parental Ca 41.4
COC(=O)c1ccc(/C=N/OCC(=O)NCCc2ccc(OC)c(OC)c2)cc1	OX1R antag-1 45.0
COc1cc(/C=N\NC(=O)c2ccc(Cn3nc([N+](=O)[O-])c(Cl)c3C)o2)ccc1O	TAAR1 antagonist 49.5
CCN(CC)S(=O)(=O)c1cc(NC(=O)CCc2c(C)noc2C)ccc1C	none
O=C(CNC(=O)c1ccccc1)N=Nc1c(O)[nH]c2ccc(Br)cc12	none
O=C(Nc1cccnc1)C1CCCN1S(=O)(=O)c1ccc(Cl)c(Cl)c1 (stereo not drawn)	OX1R antag-1 63
CC(=O)c1ccc(OCC(O)COc2ccc(C(C)=O)cc2)cc1	none
C[C@H](O)[C@@H]1CN2CCc3ccc(-c4ccc5c(c4)OCO5)cc3[C@@H]2C[C@@H]1N(C)C(=O)NC1CCCCC1	none (no result: NTR1 agonist, OX1R antag-1, CHO parental Ca, OX1R antag-2)
COCc1c(C(=O)NCC2COc3ccccc3O2)oc2ccccc12 (stereo not drawn)	OX1R antag-1 68.1
O=C(/C=C/c1ccc(Cl)c([N+](=O)[O-])c1)Nc1cccc(NC(=O)c2ccco2)c1	OX1R antag-1 58, TAAR1 antagonist 69
CN(C)c1ccc(/C=C/c2nc3ccccc3c(=O)n2-c2ccc(C(=O)O)cc2)cc1	CHO parental Ca 64, OX1R antag-2 83
O=C(OCCOc1cccc(Cl)c1)c1cc(S(=O)(=O)N2CCCCC2)ccc1N1CCOCC1	CHO parental Ca 37.6
O=C(C[C@H]1C[C@@H]2c3cc(NC(=O)c4ccc5c(c4)OCO5)ccc3O[C@@H]2[C@H](CO)O1)NCc1cc(F)ccc1F	none (no result: NTR1 agonist, OX1R antag-1, CHO parental Ca, OX1R antag-2)
COc1ccc(-c2csc3nc(C)nc(N4CCCCC4)c23)cc1OC	none
CCCCN(C(=O)c1cc(-c2ccncc2)nc2ccccc12)c1c(N)n(CC(C)C)c(=O)[nH]c1=O	none
COc1ccc(-c2cc(-c3nnc(COC(=O)c4ccc(O)cc4)o3)c3ccccc3n2)cc1OC	none
O=C(c1cccc(S(=O)(=O)N2CCN(c3ccccc3)CC2)c1)N1CCCC(C(F)(F)F)C1 (stereo not drawn)	CHO parental Ca 34
COc1ccccc1OCCNS(=O)(=O)c1ccc2oc3ccccc3c2c1	none
COc1cc(/C=C2/SC(=S)N(CC3CCCO3)C2=O)ccc1O (stereo not drawn)	TAAR1 agonist 41.7
O=[N+]([O-])c1ccc2nc(NN=Cc3ccc(O)cc3)sc2c1	TAAR1 antagonist 51 (no result: NTR1 agonist, OX1R antag-1, CHO parental Ca, OX1R antag-2)
COc1ccc(-c2cc(=O)n(CCC#N)[nH]2)cc1	none
CCOC(=O)C1=C(CC)Nc2ccccc2N=C1NC(=O)CCNC(C)=O	none
CCN1CCN(CCNC(=O)c2ccc(/C=C3\Sc4ccccc4N(Cc4ccccc4F)C3=O)cc2)CC1	none
Cc1cc(C)c2c(CC(=O)NNC(=O)c3ccccc3)coc2c1	none
O=C(Nc1cc(Sc2ccccn2)cc([N+](=O)[O-])c1)c1ccc([N+](=O)[O-])cc1	CHO parental Ca 40.8, OX1R antag-2 44.3
O=C(C[C@H]1C/C=C\CC[C@H](Cc2ccc(F)cc2)C(=O)O[C@H](c2ccccc2)CNC1=O)N[C@H](CO)Cc1ccccc1	TAAR1 antagonist 55.0
COc1ccc(Cc2c(-c3ccco3)nc3ccc(Cl)cn23)c(C)c1	none (no result: NTR1 agonist, OX1R antag-1, CHO parental Ca, OX1R antag-2)
Cn1ncc2c(Nc3ccc(Cl)c(Cl)c3)ncnc21	OX1R antag-1 65.1
C=CCn1c(O)c(N=Nc2ccccc2O)c2ccccc21	CHO parental Ca 66.5, OX1R antag-2 76.5
COC(=O)C1=C(C)N(Cc2ccccc2C(F)(F)F)C(=NCc2ccc3c(c2)OCO3)NC1c1ccccc1 (stereo not drawn)	none (no result: NTR1 agonist, OX1R antag-1, CHO parental Ca, OX1R antag-2)
CCOC(=O)C1CCCN(S(=O)(=O)c2ccc3c(c2)N(C)C(=O)CC(=O)N3C)C1 (stereo not drawn)	none
Cc1c(/C=N/NC(=O)c2ccc(O)cc2)c2ccccn2c1C(=O)c1ccc(F)cc1	none
COc1ccccc1OC(C)C(=O)Nc1ccccc1C(=O)NCc1cccnc1 (stereo not drawn)	none
O=S(=O)(c1ccc(F)cc1)N1CCN(CC(O)COCC2CCCO2)CC1 (stereo not drawn)	none (no result: OX1R antag-1, CHO parental Ca, OX1R antag-2)
CCCN(CCC)CCCNC(=O)C1CCN(S(=O)(=O)c2cccc3nsnc23)CC1	OX1R antag-1 40.0
Cc1ccc(S(=O)(=O)N2CCC(=O)c3ccccc32)cc1	none (no result: NTR1 agonist, OX1R antag-1, CHO parental Ca, OX1R antag-2)
Cc1ccccc1C(=O)Nc1ccc(C(=O)N/N=C/c2ccc(O)c(Br)c2)cc1	TAAR1 antagonist 52
Cc1cc(=O)oc(C)c1C(=O)NCC1COc2ccccc2O1 (stereo not drawn)	TAAR1 agonist 39.9
C=Cc1ccc(Cn2nc(-c3ccccc3)ccc2=O)cc1	CHO parental Ca 50
CCC(=O)NC(c1cccs1)c1cc(Cl)c2ccccc2c1O (stereo not drawn)	OX1R antag-1 48
CCOc1cc(/C=C2\SC(=S)N(Nc3ccccc3)C2=O)ccc1O	TAAR1 antagonist 60.0, TAAR1 agonist 51.4
O=C1/C(=C\c2ccc([N+](=O)[O-])cc2)CCc2ccccc21	none
Cc1c(C(=O)N2CCN(c3ccccc3F)CC2)oc2c1C(=O)CC(C)(C)C2	none
COc1ccc(CCNc2ncnc3sccc23)cc1OC	CHO parental Ca 76, OX1R antag-2 42
CC(=O)c1c(C)[nH]c(C(=O)CSc2nc3ccccc3n2C)c1C	OX1R antag-1 108, CHO parental Ca 51, OX1R antag-2 78, TAAR1 antagonist 55
CC(=O)c1ccc(N2CCC(c3cc(-c4ccc(Cl)cc4)n[nH]3)CC2)c([N+](=O)[O-])c1	CHO parental Ca 43 (no result: TAAR1 antagonist, TAAR1 agonist)
Cc1ccc(C)c(N(CC(=O)NC(C)(C)C)C(=O)CCC(=O)Nc2nccs2)c1	none
CC1(C(=O)OCC(=O)Nc2ccc(C(N)=O)cc2)CC1(Cl)Cl (stereo not drawn)	none
O=C1CCCC(O)=C1N=Nc1cccc(S(=O)(=O)N2CCOCC2)c1	none
C=CC[n+]1c(/C=C2\C=Cc3cc(C)ccc3N2CC)ccc2ccccc21	OX1R antag-1 114, CHO parental Ca 56, OX1R antag-2 69
O=C1C2CCCCC2C(=O)N1c1ccc(S(=O)(=O)Nc2ncccn2)cc1 (stereo not drawn)	none
COc1ccc(CCNC(=O)COc2ccc(S(=O)(=O)N3CCOCC3)cc2)cc1OC	OX1R antag-1 48.8
O=C(NC(=S)Nc1cccc(Cl)c1N1CCCCC1)c1cccs1	none
O=C(CSc1ncn[nH]1)N/N=C/c1ccc(C(F)(F)F)cc1	none
COc1ccc(CCNC(=O)CSc2ccc3ccccc3c2)cc1OC	OX1R antag-1 63.7
COc1ccc(CCOC(=O)c2ccc(N)c([N+](=O)[O-])c2)cc1	CHO parental Ca 47
COc1cccc(/C=N/Nc2ccnc(=O)[nH]2)c1O	none
COc1cc(/C=C2\SC(=S)N(Nc3ncc(C(F)(F)F)cc3Cl)C2=O)ccc1O	CHO parental Ca 39.7, OX1R antag-2 48.6, TAAR1 antagonist 65.7, TAAR1 agonist 52.3
